Bioassay records (PubChem)
IDH1 mut inh: inhibitors of IDH1 R132H reductase, primary screen, biochemical, plate reader, single point. Isocitrate dehydrogenase [NADP] cytoplasmic (Homo sapiens), O75874. diaphorase/resazurin fluorescence, 60 min. inhibition, % at 10 µM. 0.18% of 70,000 active. AID 624101, 2012; in the data active = inhibition above about 34%
Target sequence (O75874 whole entry R132H): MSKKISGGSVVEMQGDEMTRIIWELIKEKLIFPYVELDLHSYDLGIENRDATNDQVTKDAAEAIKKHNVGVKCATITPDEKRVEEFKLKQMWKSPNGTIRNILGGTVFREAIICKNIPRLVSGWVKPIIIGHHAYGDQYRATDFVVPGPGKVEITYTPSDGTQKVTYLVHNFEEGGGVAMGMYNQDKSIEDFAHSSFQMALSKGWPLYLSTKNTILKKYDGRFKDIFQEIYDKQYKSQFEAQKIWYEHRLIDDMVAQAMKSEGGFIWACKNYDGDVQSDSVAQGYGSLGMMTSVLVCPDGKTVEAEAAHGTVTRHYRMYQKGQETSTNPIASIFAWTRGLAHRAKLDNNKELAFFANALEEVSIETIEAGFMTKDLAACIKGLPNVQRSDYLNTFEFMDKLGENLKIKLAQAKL
KDM4C inh: inhibitors of GASC-1 (KDM4C) histone demethylase, primary screen, biochemical, single concentration HTS; GST-KDM4C 2-372, H3K9me3 peptide, LANCE TR-FRET; inhibition, % at 12.5 µM; 0.15% of 96,000 active;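 active = mean replicate inhibition above about 25%, with at least 55% of replicates also reaching it, limit read from the data, passing the limit was not always enough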
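Material: N-terminal GST-fused human GASC-1 (KDM4C) fragment, residues 2-372. Input: 10 nM enzyme. Incubation: enzyme reaction 30 min, then detection 60 min, both room temperature. Doses: one test concentration per compound. Read-out basis: inhibition from TR-FRET ratio decrease. Detection: LANCE TR-FRET, excitation 340 nm, emissions 618 and 671 nm.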
A number is an active result; – = inactive; · = no result given. This excerpt belongs to a sample that is enriched for hits.

SMILES	IDH1 mut inh	KDM4C inh
COc1ccc(NC(=O)Nc2ccc3c(c2)CC(=O)N([C@@H](C)CO)C[C@@H](C)[C@@H](CN(C)C(=O)Nc2ccccc2)O3)cc1	–	–
C/C=C/c1ccc2c(c1)O[C@H](CN(C)Cc1ccncc1)[C@@H](C)CN([C@H](C)CO)S2(=O)=O	42	–
COc1ccc(C#Cc2cnc3c(c2)C(=O)N([C@H](C)CO)C[C@@H](C)[C@H](CN(C)C)O3)cc1	–	–
CN(C)CC#Cc1ccc([C@@H]2[C@H](CO)N3CCCCN(S(=O)(=O)c4ccccc4)C[C@@H]23)cc1	·	–
COc1ccc(C#Cc2cnc3c(c2)C(=O)N([C@H](C)CO)C[C@@H](C)[C@@H](CN(C)C)O3)cc1	–	–
COc1ccc(S(=O)(=O)Nc2ccc3c(c2)[C@H]2C[C@@H](CC(=O)NCC4CC4)O[C@@H](CO)[C@H]2O3)cc1	–	–
COC(=O)/C=C/c1cc(O)ccc1O	88.8	·
COc1ccc(-c2csc(N3N=C(C)C(C(c4ccc(Cl)cc4)C(C#N)C(N)=O)C3=O)n2)cc1 (stereo not given)	–	·
COc1ccc(CN(C)C[C@H]2Oc3ccc(NC(=O)C4CC4)cc3CC(=O)N([C@@H](C)CO)C[C@@H]2C)cc1	–	–
O=C(CN1CCOCC1)NCC[C@@H]1CC[C@H](NC(=O)Nc2ccc(F)cc2)[C@H](CO)O1	–	–
COc1ccc(-c2ccc(CCC(=O)O)n2-c2ccc(N(C)C)cc2)cc1	–	·
C[C@@H]1CN([C@@H](C)CO)C(=O)c2c(c3ccccc3n2C)-c2ccccc2CO[C@@H]1CN(C)Cc1ccncc1	47	–
Cc1cc(C(C)(C)C)c(O)c(C(C)(C)C)c1	–	·
COc1ccccc1-c1cnc2c(c1)C(=O)N([C@H](C)CO)C[C@@H](C)[C@H](CN(C)C)O2	–	32.7
COc1cc(/C=C/C(=O)CC(=O)/C=C/c2ccc(O)c(OC)c2)ccc1O	–	·
COCC(=O)N(C)C[C@H]1Oc2ncc(C#Cc3cccnc3)cc2C(=O)N([C@@H](C)CO)C[C@@H]1C	–	–
COc1ccc(OC)c(S(=O)(=O)Nc2cc([N+](=O)[O-])ccc2C)c1	–	·
COCc1cn(CC[C@@H]2CC[C@@H](NC(=O)Nc3ccc(OC)cc3)[C@H](CO)O2)nn1	–	–
CCCc1nnc(NC(=O)c2nc(SC)ncc2Cl)s1	–	·
C[C@H](CO)N1C[C@H](C)[C@@H](CN(C)C(=O)c2ccccc2F)Oc2ncc(C#Cc3ccncc3)cc2C1=O	–	–
CCC(C)[C@@H](CO[C@@H](Cc1ccccc1)C(=O)N[C@@H](CCS(C)(=O)=O)C(=O)OC(C)C)NC[C@@H](N)CS (stereo not given in full)	59.6	·
COc1ccc(-c2ccc3n(c2=O)C[C@@H]2[C@@H](CO)[C@H](C(=O)N(C)C)N(CC4CC4)[C@H]32)cc1	·	28
COc1ccc(C#Cc2cnc3c(c2)C(=O)N([C@H](C)CO)C[C@H](C)[C@H](CN(C)C)O3)cc1OC	–	28.9
O=C(O)C[C@@H]1C[C@H]2c3cc(NC(=O)Nc4ccccc4F)ccc3O[C@H]2[C@H](CO)O1	–	–
COc1ccc2oc(-c3cccc(NC(=O)COc4ccc(Cl)cc4)c3)nc2c1	–	·
SMILES	IDH1 mut inh	KDM4C inh
C[C@@H]1CN([C@H](C)CO)C(=O)c2cc(C#Cc3ccncc3)cnc2O[C@@H]1CN(C)C(=O)c1ccccc1F	36.2	–
CN(c1ccc(OCC(=O)O)cc1)S(=O)(=O)c1ccc(F)cc1	–	·
C/C=C/c1ccc2c(c1)O[C@@H](CN(C)C(=O)Cc1cccnc1)[C@H](C)CN([C@H](C)CO)S2(=O)=O	–	–
C=CCSc1n[nH]c(=O)n1-c1cccc(Cl)c1	–	·
O=C(CSc1nc(-c2ccccc2)cc(C(F)(F)F)n1)Nc1ccccc1Cl	–	·
COCC(=O)N(C)C[C@H]1Oc2ncc(C#CC3(O)CCCC3)cc2C(=O)N([C@@H](C)CO)C[C@H]1C	–	30.9
C[C@H]1CN([C@@H](C)CO)C(=O)c2cc(C#CCc3ccccc3)cnc2O[C@@H]1CN(C)Cc1ccc(C(=O)O)cc1	35.3	–
CN1C(=O)c2cc(NC(=O)C3CC3)ccc2OC[C@H]2O[C@@H](CC(=O)O)CC[C@@H]21	·	44
CCCNC(=O)Nc1ccc2c(c1)OC[C@H](C)N(C(=O)C1CCOCC1)C[C@H](C)[C@H](OC)CN(C)C2=O	–	35
C=CCNC1=C2C[C@@H](C)C[C@H](OC)[C@H](O)[C@@H](C)/C=C(\C)[C@H](OC(N)=O)[C@@H](OC)C=C/C=C(/C)C(=O)NC(=CC1=O)C2=O	–	·
COc1ccc(NC(=O)N(C)C[C@H]2Oc3ccc(NC(=O)Nc4ccccc4)cc3CC(=O)N([C@H](C)CO)C[C@@H]2C)cc1	–	42
COCCNC(=O)C[C@H]1C[C@H]2c3cc(NC(=O)c4ccc5c(c4)OCO5)ccc3O[C@H]2[C@@H](CO)O1	–	54.0
C[C@@H]1CN([C@@H](C)CO)C(=O)Cc2cc(NC(=O)NC3CCCCC3)ccc2O[C@H]1CN(C)Cc1ccncc1	46.6	–
Cc1ccc(NC(=O)Cn2cnc3sc(C(=O)OC(C)C)c(C)c3c2=O)cc1	–	·
CC(C)CC#Cc1ccc([C@H]2[C@@H](CO)N3CCCCN(S(=O)(=O)c4ccc(F)cc4)C[C@H]23)cc1	·	26
O=C(NCCCN1CCOCC1)c1cnn2c(C(F)F)cc(-c3ccccc3)nc12	–	·
CCn1c(SCC(=O)Nc2ccc(I)cc2C)nnc1-c1ccccc1	–	·
COc1ccc(C#Cc2cnc3c(c2)C(=O)N([C@@H](C)CO)C[C@H](C)[C@H](CN(C)C)O3)cc1	–	28.2
COC(=O)c1ccccc1NC(=O)COc1cc(C)c(Br)c(C)c1	–	·
CN1C(=O)c2ccc(C(=O)Nc3ccc(OCC(=O)O)cc3)cc2C1=O	–	·
CS(=O)(=O)N(CC(=O)Nc1cc(Cl)ccc1Cl)c1cc(Cl)c(Cl)cc1Cl	–	·
CCCNC(=O)C[C@H]1C[C@@H]2c3cc(N(C)C)ccc3O[C@@H]2[C@@H](CO)O1	–	31.4
N#Cc1ccccc1CSc1nnc(N)n1-c1ccccc1	–	·
CCOC(=O)C1=C(C)Nc2ncnn2C1c1ccccc1[N+](=O)[O-] (stereo not given)	–	·
CCCCC[C@H](O)CC(=O)CCc1ccc(O)c(OC)c1	–	·
SMILES	IDH1 mut inh	KDM4C inh
COC(=O)c1ccc(NC(=O)CSc2nncc3ccccc23)cc1	–	·
CCNC(=O)[C@@H]1[C@@H](CO)[C@@H]2Cn3c(ccc(-c4cccnc4)c3=O)[C@@H]2N1Cc1ccccc1	·	–
O=C(COc1ccc(Br)cc1)Nc1cccc2ncccc12	–	·
COc1ccc(-c2nc3cc(C(C)C)ccc3o2)cc1NC(=O)COc1ccccc1C	–	·
C[C@@H]1CN([C@H](C)CO)C(=O)Cc2cc(NC(=O)NC3CCCCC3)ccc2O[C@@H]1CN(C)Cc1ccncc1	–	·
COc1ccc(CN2C(=O)C(O)(CC(=O)c3cccnc3)c3ccccc32)cc1OC (stereo not given)	–	·
O=C(NCC(F)(F)F)[C@@H]1[C@@H](CO)[C@@H]2Cn3c(ccc(-c4cccnc4)c3=O)[C@@H]2N1Cc1ccncc1	·	38
COCCNC(=O)C[C@H]1C[C@@H]2c3cc(NC(=O)c4ccc5c(c4)OCO5)ccc3O[C@@H]2[C@@H](CO)O1	–	–
